From PubChem
The list is not random: actives were taken first. Their share in the collection is about 3.5%.
MrgX1 agonist – human MrgX1 receptor agonism, primary screen. B-score at 10 µM. MrgX1-HEK293 cells, Fluo-4 calcium fluorescence, agonist mode; stronger effect = higher value. AID 588627. 310,000 compounds, 0.44% hits;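 active = calcium response B-score plate-corrected fluorescence ratio at least 3 library SD, with starting fluorescence B-score inside 5 SD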
Target sequence (Q96LB2 whole entry, looked up): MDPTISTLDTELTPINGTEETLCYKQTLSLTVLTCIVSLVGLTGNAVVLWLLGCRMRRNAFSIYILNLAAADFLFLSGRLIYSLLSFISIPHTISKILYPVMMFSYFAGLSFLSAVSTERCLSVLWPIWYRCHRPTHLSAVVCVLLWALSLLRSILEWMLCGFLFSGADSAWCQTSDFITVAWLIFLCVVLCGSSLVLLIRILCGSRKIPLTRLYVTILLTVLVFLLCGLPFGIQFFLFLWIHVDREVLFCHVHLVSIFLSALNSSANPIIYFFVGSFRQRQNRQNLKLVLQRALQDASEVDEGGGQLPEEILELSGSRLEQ
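times = overnight plating, then 30 min 37 °C plus 30 min room-temperature dye loading | assay system = stable human MrgX1 HEK293 cell line | input = fifteen thousand cells per well | signal = kinetic calcium dye fluorescence, Fluo-4 NW | dosing = compound delivered in addition one of three | read-out = B-scored fluorescence response ratio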
MrgX1 allo act – human MrgX1 positive allosteric modulation, primary screen; Q96LB2; MrgX1-HEK293, Fluo-4 calcium flux, FDSS; stronger effect = higher value; B-score at 10 µM; 310,000 compounds, 0.63% hits; AID 588675;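 active = plate-corrected calcium response at least 3 library SD above typical, normal starting fluorescence, not activating the receptor alone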;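 note: compound read alongside a low EC10 to EC30 dose of BAM8-22 agonist; peak minus trough fluorescence over baseline measured at the second addition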
RGS4 inh – inhibitors of human RGS4 | P49798 | HEK293 M3R/RGS4 inducible, Fluo-4 calcium flux; stronger effect = higher value; triggered by carbachol at its EC20 | B-score at 10 µM | 310,000 compounds, 0.45% hits;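 active = B-score, a plate-corrected calcium signal, over three deviations above library mean, with baseline fluorescence within five deviations of library mean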;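 note: RGS4 expression induced by doxycycline in cells with stable M3 receptor; B-score is computed from the integrated fluorescence ratio over baseline after carbachol; higher B-score means a larger calcium signal and so more RGS4 inhibition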
Target sequence (P49798 whole entry, looked up): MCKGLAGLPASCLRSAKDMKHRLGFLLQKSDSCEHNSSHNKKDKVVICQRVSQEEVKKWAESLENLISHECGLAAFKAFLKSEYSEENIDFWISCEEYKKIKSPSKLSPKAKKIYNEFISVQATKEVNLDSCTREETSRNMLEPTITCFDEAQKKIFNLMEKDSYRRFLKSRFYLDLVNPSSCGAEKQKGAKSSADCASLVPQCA
RGS4 pot – RGS4 potentiation or activation; B-score at 10 µM; 310,000 compounds, 0.92% hits; HEK293 M3R/inducible RGS4, carbachol calcium flux Fluo4; stronger effect = lower value;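 active = B-score of the integrated calcium signal more than 4 SD below the library mean, with starting fluorescence not abnormally high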;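 note: negative B-score means reduced calcium response which marks RGS4 activation or potentiation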
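Material: Inducible-RGS4 HEK293 cells carrying M3 receptor; also added: carbachol at ECmax as muscarinic agonist stimulus; incubation: compound preincubation 20 min at room temperature before agonist; signal: Fluo4-AM (2 µM) calcium-flux fluorescence, kinetic read; measure: integrated calcium ratio converted to B score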
MrgX1 antagonist – antagonists of human MrgX1 receptor | B-score at 10 µM | MRGX1-HEK293 calcium flux, Fluo-4, BAM8-22 antagonism; stronger effect = lower value | 310,000 compounds, 1.3% hits | AID 588676;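 active = calcium-response B-score plate-corrected more than 3 library SD below zero, starting fluorescence within 5 deviations, no agonist response on first addition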;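 note: peak minus trough fluorescence over baseline after final BAM8-22 challenge near maximal dose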
RGS4 inh valid – validation of RGS4 inhibitors; calcium response, % at 10 µM; shares compounds with RGS4 inh; HEK293 M3R/RGS4, carbachol calcium Fluo-4 fluorescence; carbachol added at its EC20; 0 = buffer wells, 100 = carbachol control; 1,700 compounds, 65% hits;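 active = duplicate-averaged calcium response above the buffer-only control mean plus 5 SD of those controls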;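 note: integrated fluorescence ratio F max minus min over baseline F0; higher response in RGS4-induced cells means RGS4 inhibition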
RGS4 uninduced – counter-screen for RGS4 inhibitors: effect in non-induced cells; shares compounds with RGS4 inh; HEK293 M3R non-induced, carbachol calcium Fluo-4; submaximal (EC20) carbachol stimulus; buffer wells 0%, carbachol control wells 100%; activity (percent), % at 10 µM; 1,900 compounds, 20% hits; AID 493000; call rule not given here;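 note: RGS4 induction absent so cells express M3R without RGS4; higher means more calcium signal and flags a non-specific hit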
RGS4 inh ctr2 – second RGS4 inhibitor counter-screen in uninduced cells lacking carbachol; shares compounds with RGS4 inh; HEK293 M3R/RGS4 non-induced, Fluo-4 calcium, no carbachol; normalised: buffer wells 0%, carbachol wells 100%; calcium response (agonist-mode artifact), % at 10 µM; 1,900 compounds, 22% hits; AID 493001;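 active = duplicate-averaged calcium rise in uninduced cells above buffer wells' mean plus 5 SD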
* hit, by the source's call; i = inactive; x = not tested or not shown.

SMILES | MrgX1 agonist | MrgX1 allo act | RGS4 inh | RGS4 pot | MrgX1 antagonist | RGS4 inh valid | RGS4 uninduced | RGS4 inh ctr2
O=C(/C=C/c1ccc(O)c(O)c1)c1ccccc1O | i | 14* | 13* | i | i | 25%* | 48%* | i
O=C(COc1ccccc1Cl)NCCNC(=O)c1cccnc1 | i | i | i | i | i | x | x | x
CC(=O)c1c[nH]c(C(=O)NCc2ccccc2Cl)c1 | i | i | 5.2* | i | i | i | i | i
Nn1c(=O)[nH]c2c([nH]c3ccccc32)c1=O | i | i | 5.9* | i | i | i | i | i
O=C(CCN1CCOCC1)c1ccc(Cl)cc1 | i | i | 12* | i | i | 17%* | 56%* | 25%*
COc1ccccc1NS(=O)(=O)c1cc(NC(=O)Nc2cccc(C)c2)ccc1N1CCCCC1 | i | i | i | i | i | x | x | x
COc1ccc(/C=C2\Oc3cc(OCC(=O)N4CCC[C@H]4CO)ccc3C2=O)c(OC)c1 | i | i | i | i | i | x | x | x
Cc1cc(C)n(-c2cc(C(C)(C)C)nc3c(-c4ccccc4)cnn23)n1 | i | i | i | i | i | x | 32%* | i
CC(C)OC(=O)CSc1nnc(-c2ccc(C(C)(C)C)cc2)n1N | i | i | i | i | i | x | x | x
O=C(CSc1ccccn1)NC1CCCC1 | i | i | i | i | i | x | x | x
O=C1ON=C(c2ccccc2)/C1=C/c1ccc(O)cc1 | i | i | 11* | i | i | 24%* | i | 22%*
COc1ccc(NC(=O)Cn2ncn3nc(-c4ccc(OC)cc4)cc3c2=O)cc1 | i | i | i | i | i | x | x | x
Cc1ccc(C(C[N+](=O)[O-])c2c(-c3ccccc3O)[nH][nH]c2=O)cc1 (stereo not given) | i | i | 6.3* | i | i | 34%* | 68%* | 22%*
COc1ccc(/C=C2\C(=O)ON=C2c2ccccc2)cc1 | i | i | i | i | i | x | x | x
COc1cccc(NC(=O)c2ccccc2N2C(=O)C3C4C=CC(C4)C3C2=O)c1 (stereo not given) | i | i | i | i | i | x | x | x
O=C1NC(c2ccccc2)=C(c2nc3ccccc3s2)C(c2ccc(F)cc2)N1 (stereo not given) | i | i | i | i | i | x | i | i
CC(=O)Oc1ccc(N2C(=O)C3C4C=CC(CO)(O4)C3C2=O)cc1 (stereo not given) | i | i | i | i | i | x | x | x
CCCCCCSc1cc(-c2nc3cc(C)ccn3c2NC2CCCCC2)ccc1OC | i | i | i | i | i | x | x | x
COc1ccc(C(=O)/C=C/c2ccccc2)c(O)c1 | i | i | i | i | i | i | i | i
O=C(Nc1ccc2c(c1)OCCO2)c1cccnc1Oc1ccc(Cl)cc1 | i | i | i | i | i | i | i | i
C/C(=N\N=C(/N)SC1CC(=O)N(c2ccc(Br)cc2)C1=O)c1cccs1 (stereo not given) | i | i | 11* | i | i | 37%* | 31%* | i
COc1ccc(/C=C/C(=O)c2ccc([N+](=O)[O-])o2)cc1OC | i | i | i | i | i | x | i | i
O=C1[C@H]2[C@@H](C(=O)N1c1cc(Cl)cc(Cl)c1)[C@]1(C(=O)Nc3ccccc31)N1CCC[C@@H]21 | i | i | 5.2* | i | i | i | i | i
COc1ccc(Nc2nc(-c3ccc(OC)cc3)cs2)cc1 | i | i | i | i | i | i | i | i
O=C(Cn1cc2c(n1)CCCCC2)N1CCc2ccccc2C1 | i | i | i | i | i | x | x | x
SMILES | MrgX1 agonist | MrgX1 allo act | RGS4 inh | RGS4 pot | MrgX1 antagonist | RGS4 inh valid | RGS4 uninduced | RGS4 inh ctr2
CCOC(=O)c1c(NC(=O)COC(=O)Cn2cnc3c2c(=O)n(C)c(=O)n3C)sc(C)c1CC | i | i | i | i | i | x | x | x
COCCNC(=S)N(CCCN(C)C)Cc1cc2cc3c(cc2[nH]c1=O)OCCO3 | i | i | i | i | i | i | i | i
CCCn1cc(S(=O)(=O)c2ccc(F)cc2)c(=O)c2cc(OCC)ccc21 | i | i | i | i | i | x | x | x
COc1ccc(C(=O)O)cc1NC(=S)NC(=O)c1ccc(-c2ccc(Cl)cc2)o1 | x | x | 4.8* | i | x | i | i | i
O=C(c1cc2n(n1)C(C(F)(F)F)CC(c1ccco1)N2)N1CCc2ccccc2C1 (stereo not given) | i | i | 5.2* | i | i | 8.0%* | i | 28%*
Cc1cc(/C=C2\SC(=S)N(Cc3ccco3)C2=O)c(C)n1-c1cccnc1 | x | x | i | i | x | x | x | x
O=C(CCN1CCc2ccccc2C1)c1ccc2c(c1)OCCO2 | i | i | 6.7* | i | i | 20%* | i | 14%*
O=S(=O)(Nc1ncn[nH]1)c1ccc2ccccc2c1 | i | i | i | i | i | x | x | x
CC(C)(C)NCC(O)(c1ccc(Cl)cc1)c1ccc(Cl)cc1 | i | i | i | i | i | x | x | x
CC(C)(C)c1nn(-c2ccccc2)c2nc(Cl)c(C=O)cc12 | i | i | 5* | i | i | 13%* | 30%* | i
CCOC(=O)C1CCCN(C(=O)c2cc(CN3C(=O)c4ccccc4C3=O)ccc2OC)C1 (stereo not given) | i | i | i | i | i | x | x | x
Cc1cc(C)n(CC(O)Cn2c3ccc(Cl)cc3c3cc(Cl)ccc32)c(=O)n1 (stereo not given) | i | i | 8* | i | i | 25%* | i | i
COc1ccccc1N(CC(O)Cn1ccnc1C)S(=O)(=O)c1ccccc1 (stereo not given) | i | i | i | i | i | x | x | x
N#Cc1c(-c2ccccc2Cl)noc1/C=C/Nc1ccc(C(=O)O)cc1 | i | i | i | i | i | x | i | i
CCCc1ccc(-c2cc(NC(=O)CSc3nnc(N)s3)n(-c3ccccc3)n2)cc1 | i | i | 8.8* | i | i | 20%* | i | i
